From PubChem BioAssay
OXTR potentiate: human OXTR potentiators, primary screen, fluorescence, CHO-OTR cells, Fluo-8 calcium; Fluo-8 calcium fluorescence, potentiator mode; 0% = oxytocin EC15, 100% = EC100; AID 2445, 2010; activation, % at 3 µM; 0.061% of 320,000 active;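 active = activation above that plate's cutoff, the mean activation of tested compounds plus 3 SD, cut at about 6.6% in these data, passing the limit was not always enough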
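Material: CHO-OTR cells, human receptor; compound dosing: single dose, 3.0 µM nominal final compound concentration; schedule: 6 min compound pre-incubation at room temperature, 100 s kinetic read; measured by: kinetic Fluo-8 calcium fluorescence; read-out basis: % activation vs EC15 and EC100 oxytocin; controls: EC15 oxytocin alone as 0%, 75 nM oxytocin as 100%; replicates: singlicate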
TAAR1 agonist: human TAAR1 agonists, primary screen, Fluo-8 calcium fluorescence, CHO RD-HGA16 cells; activation, % at 3 µM; vehicle wells 0%, saturating PEA agonist 100%; 0.99% of 360,000 active; AID 624467, 2012;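 active = activation above the mean activation of all test compounds in the run plus 3 SD, cut at about 38% in these data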
Target sequence (Q96RJ0 whole entry, looked up): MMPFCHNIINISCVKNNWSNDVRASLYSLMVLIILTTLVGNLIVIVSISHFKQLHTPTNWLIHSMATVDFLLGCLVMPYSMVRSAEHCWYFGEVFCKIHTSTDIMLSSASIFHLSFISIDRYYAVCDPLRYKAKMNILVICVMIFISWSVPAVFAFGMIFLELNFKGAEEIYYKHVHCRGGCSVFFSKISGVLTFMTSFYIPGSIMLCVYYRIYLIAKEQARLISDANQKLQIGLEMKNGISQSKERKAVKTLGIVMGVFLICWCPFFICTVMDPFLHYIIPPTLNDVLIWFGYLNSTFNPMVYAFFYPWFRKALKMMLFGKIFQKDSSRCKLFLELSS
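Signal – calcium-sensitive Fluo-8 signal, excitation 470-495, emission 515-575 nm · System – RD-HGA16 (CHO) cells co-expressing Gα16 and hTAAR1 · Incubation – 17-24 h seeding, 75 min 37 °C dye, 30 min RT · Compound dosing – 3 µM single concentration · Repeats – no replicates (n 1)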
TAAR1 antag: human TAAR1 antagonists, primary screen, Fluo-8 calcium fluorescence, CHO RD-HGA16 cells. Trace amine-associated receptor 1 (Homo sapiens), Q96RJ0. antagonist. inhibition, % at 3 µM. 1.5% of 360,000 active;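 active = inhibition above a per-plate cutoff, the mean inhibition of test compounds on that plate plus 3 SD, cut at about 49% in these data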
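Test system – hTAAR1-expressing CHO RD-HGA16 cells, Gα16-coupled · Also added – β-PEA at EC80 concentration, post-compound challenge · Compound – 3 µM, single point · Incubation – dye loading 75 min at 37 °C, then 30 min room temperature · Measured by – Fluo-8 intracellular calcium dye fluorescence, real-time kinetic reads · Benchmarks – vehicle and agonist controls · Replicates – singlicate, one well per test compound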
OXTR agonist: human OXTR agonists, primary screen, fluorescence, CHO-OTR cells, Fluo-8 calcium; 0.32% of 320,000 active; Oxytocin receptor (Homo sapiens), P30559; AID 2435, 2010; activation, % at 3 µM; Fluo-8 calcium fluorescence; normalized: DMSO 0%, oxytocin 100%;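 active = activation above the mean of all tested compounds plus 3 SD, cutoff set per screening run, cut at about 20% in these data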;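 note: peak over basal fluorescence ratio from a 100 s FLIPR kinetic read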
V1R ag counter: agonists of human V1a receptor, primary screen, counter-screen for OXTR agonist project, fluorescence, CHO-V1R cells; Fluo-8 calcium fluorescence, agonist mode; 0% DMSO, 100% 3 nM vasopressin; activation, % at 3 µM; 0.25% of 320,000 active; AID 2797, 2010;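 active = activation above the mean activation of all tested compounds plus 3 SD, per screening run, cut at about 20% in these data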;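 note: signal is peak over basal fluorescence ratio across a 100 second FLIPR read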
Target sequence (P37288 whole entry, looked up): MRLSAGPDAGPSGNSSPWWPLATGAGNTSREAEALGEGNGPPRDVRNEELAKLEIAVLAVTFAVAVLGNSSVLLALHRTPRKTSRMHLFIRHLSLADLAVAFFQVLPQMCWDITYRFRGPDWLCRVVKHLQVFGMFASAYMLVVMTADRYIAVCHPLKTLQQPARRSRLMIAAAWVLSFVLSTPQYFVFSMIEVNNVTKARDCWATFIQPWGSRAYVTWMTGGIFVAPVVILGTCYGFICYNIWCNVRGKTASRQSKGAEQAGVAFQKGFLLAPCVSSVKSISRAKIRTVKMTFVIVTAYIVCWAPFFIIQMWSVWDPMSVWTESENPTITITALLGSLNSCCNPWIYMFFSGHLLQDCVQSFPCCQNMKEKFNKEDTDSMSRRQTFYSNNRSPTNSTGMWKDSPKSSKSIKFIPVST
Of the large screens only hits and unclear results are named; the others gave an inactive call. An excerpt weighted towards active compounds, which were near 2.3% of everything screened.

Cc1cc(=O)oc2c3c(cc(OCC(=O)NCC(=O)O)c12)OC(C)(C)CC3	none
C=CCN(c1ccccc1OC)S(=O)(=O)c1cccc(C(=O)OCC(=O)c2c(N)n(C)c(=O)n(C)c2=O)c1	TAAR1 antag 51.7 (no result: OXTR potentiate, OXTR agonist, V1R ag counter)
CCN(Cc1ccccc1)S(=O)(=O)c1ccc(C(=O)N(CCCN(C)C)c2nc3c(F)cccc3s2)cc1	none
Cn1c(CCN2CCCC2)nc2cc(NS(=O)(=O)c3ccc(Cl)cc3)ccc21	none
CC(C)CNS(=O)(=O)c1ccc(CCC(=O)Nc2cc(Cl)ccc2Oc2ccccc2)cc1	TAAR1 antag 63.3
CCN1CCN(C(=O)/C=C/c2ccc(C(C)C)cc2)CC1	none
Cc1ccnc(NC(=O)C2CCN(S(=O)(=O)c3ccc(Cl)c(C(F)(F)F)c3)CC2)c1	none
CC(=O)Oc1ccc2c(c1)Oc1cc(OC(C)=O)ccc1C21OC(=O)c2ccccc21	OXTR agonist 937.8, V1R ag counter active (no result: TAAR1 agonist, TAAR1 antag)
CC1CCCN(C(=O)c2cccc(S(=O)(=O)NCc3ccccc3)c2)C1 (stereo not drawn)	none (no result: OXTR potentiate, OXTR agonist, V1R ag counter)
COc1cc([N+](=O)[O-])cc(/C=C2/SC(=S)N(Cc3ccccc3)C2=O)c1O	OXTR agonist 82, V1R ag counter 64
COCCNC(=S)N(C)[C@H]1C[C@H]2c3[nH]c4c(-c5ccccc5)cccc4c3CCN2C(=O)[C@H]1[C@H](C)O	none (no result: OXTR potentiate, OXTR agonist, V1R ag counter)
CN(c1ccccc1)S(=O)(=O)c1cccc(C(=O)OCC(=O)NCc2ccco2)c1	none
Cc1cc(C(=O)N/N=C/c2cc(Br)ccc2OC(=O)c2ccccc2)n[nH]1	TAAR1 antag 51
C=CCN=C1NC(c2cccc(F)c2)C(C(=O)OC)=C(C)N1Cc1ccccc1C(F)(F)F (stereo not drawn)	none (no result: OXTR potentiate, OXTR agonist, V1R ag counter)
CC(C)(C(=O)N1CCC1(C)C(=O)NC1Cc2ccccc2C1)c1ccccc1 (stereo not drawn)	none (no result: OXTR potentiate, OXTR agonist, V1R ag counter)
COc1ccccc1N1CCN(C(=O)C2CCCN(S(=O)(=O)c3ccc4c(c3)CCCN4C(C)=O)C2)CC1 (stereo not drawn)	TAAR1 antag 67.9
O=C(N/C(=C/c1ccccc1Cl)C(=O)N1CCCCC1)c1ccco1	none
COc1ccccc1NC(=O)Cc1csc(NC(=S)Nc2ccc(C)cc2)n1	none
C=CCN(c1ccccc1)S(=O)(=O)c1cccc(C(=O)NCC(c2ccccc2OC)N2CCCC2)c1 (stereo not drawn)	none
CC1(C(=O)NCc2cccc3ccccc23)CCN1C(=O)Cc1ccc(-c2ccccc2)cc1 (stereo not drawn)	TAAR1 antag 48.6 (no result: OXTR potentiate, OXTR agonist, V1R ag counter)
CCOC(=O)C1CCCN(C(=O)CNC(=O)c2nn(-c3ccc(OC)c(Cl)c3)c(=O)c3ccccc23)C1 (stereo not drawn)	TAAR1 agonist 37.9, TAAR1 antag 50.9
O=C(NCc1ccccc1)c1cc(C2CCCN(C(=O)c3ccccc3)C2)on1 (stereo not drawn)	none (no result: OXTR potentiate, OXTR agonist, V1R ag counter)
COc1ccc(C(=O)CSc2nnc(CN3CCCCC3)n2-c2ccc(Cl)cc2)cc1OC	TAAR1 agonist 44
CCCC(C)NC(=S)NC(=O)c1cc(S(=O)(=O)N2CCOCC2)ccc1C (stereo not drawn)	none
COc1ccccc1N(CC(=O)NCCSCc1cccc(C)c1)S(=O)(=O)c1ccccc1	TAAR1 antag 80
Nc1ccc(-c2c3ccc(=O)cc-3oc3cc(O)ccc23)cc1C(=O)O	TAAR1 agonist 212, TAAR1 antag 68, OXTR agonist 292, V1R ag counter 261
Cn1nc(C(C)(C)C)cc1NC(=O)C1(C)CCN1C(=O)c1ccccc1CCc1ccccc1 (stereo not drawn)	none (no result: OXTR potentiate, OXTR agonist, V1R ag counter)
O=[N+]([O-])c1ccccc1CCO	none (no result: OXTR potentiate, OXTR agonist, V1R ag counter)
CCn1c(SCc2ccccc2)nc2c1c(=O)[nH]c(=O)n2C	none
Nc1[nH]c(C(=O)c2ccccc2)c(-c2ccccc2C(F)(F)F)c1C(=O)NCc1ccc(F)cc1	none (no result: OXTR potentiate, OXTR agonist, V1R ag counter)
O=C(CSc1nn(-c2ccccc2)c(=S)s1)Nn1cnnc1	none
O=C(Cn1c(=O)n(CCc2c[nH]c3ccccc23)c(=O)c2cccnc21)Nc1ccccc1F	TAAR1 antag 52
CC1Sc2ccc(S(=O)(=O)N3CCC(C(=O)Nc4cccc(Cl)c4)CC3)cc2NC1=O (stereo not drawn)	TAAR1 antag 49
Cc1ccc(C)c(N2CCN(C(=O)CCc3nc(-c4cccc(F)c4)no3)CC2)c1	none (no result: OXTR potentiate, OXTR agonist, V1R ag counter)
N#CC1=C(N)NC(SCC(=O)c2ccc(Br)cc2)=C(C#N)C12CCCCC2	TAAR1 antag 66.1
CCc1ccc(CNC(=O)CCC(=O)n2ncc3cc(C)ccc32)cc1	TAAR1 agonist 47
COc1ccc(-c2cnc(SCC(=O)Nc3ccc4c(c3)OCO4)n2Cc2ccco2)cc1	TAAR1 antag 51 (no result: OXTR potentiate, OXTR agonist, V1R ag counter)
COc1ccc(/C=N/NC(=O)CCCOc2ccc(Cl)cc2Cl)cc1[N+](=O)[O-]	TAAR1 antag 48.8
COc1ccccc1N(CC(=O)NCCSCc1ccccc1)S(C)(=O)=O	none
CC(=NO)C1CCC2C3CCC4=CC(=NO)CCC4(C)C3C(O)CC12C (stereo not drawn)	TAAR1 antag 67 (no result: OXTR potentiate, OXTR agonist, V1R ag counter)
C[C@@]12C(=O)N(c3ccccc3)C(=O)N1[C@@H]1c3ccccc3OC[C@@H]1[C@H]2c1ccccc1	TAAR1 antag 55
CC(C(=O)NC1CCCC1)N(Cc1ccco1)C(=O)c1snc(C(=O)NC2CCCC2)c1N (stereo not drawn)	none
CCOc1cccc2sc(N(CCCN(C)C)C(=O)c3ccc(S(=O)(=O)N(C)Cc4ccccc4)cc3)nc12	TAAR1 antag 53.8
COc1cc(C(=O)OCC(=O)Nc2sccc2C(N)=O)cc(OC)c1OC	none
O=C(N[C@H](C(=O)N1CCC[C@H]1C(=O)NC1CCCC1)c1ccccc1)C1CCCC1	none (no result: OXTR potentiate, OXTR agonist, V1R ag counter)
O=C(/C=C\c1cn(-c2ccccc2)nc1-c1ccccc1)Nc1nccs1	TAAR1 antag 51.2
COc1ccc(OCC(=O)Nc2cccc(-c3nc4ccccc4[nH]3)c2)cc1	none
CCN1CCC(O)(/C=C/c2ccc(C(C)C)cc2)C(C(=O)/C=C/c2ccc(C(C)C)cc2)C1 (stereo not drawn)	TAAR1 agonist 40 (no result: OXTR potentiate, OXTR agonist, V1R ag counter)
O=C(CC(=O)c1ccccc1)CC(O)(C=Cc1ccccc1)c1ccccc1 (stereo not drawn)	TAAR1 antag 50.8 (no result: OXTR potentiate, OXTR agonist, V1R ag counter)
O=C(Nc1nc2c(s1)CN(Cc1ccccc1)CC2)c1cccc(S(=O)(=O)N2CCc3ccccc32)c1	TAAR1 agonist 38
CCCCN(Cc1ccccc1)S(=O)(=O)c1ccc2[nH]c(=O)oc2c1	TAAR1 antag 48.6
CC(C)(C)C(=O)NC(=S)NNC(=O)c1ccncc1	none
O=c1oc2ccc(C#CC3(O)CCCCC3)cc2cc1-n1cc(-c2ccccn2)nn1	TAAR1 antag 52
COc1ccc(OC)c(NC(=O)C2CC2c2ccccc2)c1 (stereo not drawn)	none
